Data set [1] addresses Toll-like receptor 4 (Mus musculus) (UniProt Q9QUK6). The data set is described as follows: Agonist activity at TLR4 in mouse RAW blue cells assessed as increase in NF-kappaB activation-mediated SEAP production up to 10 uM measured after 20 hrs by SEAP reporter gene assay.
For data set [2] the target is unchanged. The experiment in a line: Antagonist activity at TLR4 in mouse RAW blue cells assessed as inhibition of LPS-induced NF-kappaB activation-mediated SEAP production up to 10 uM preincubated for 30 mins followed by LPS addition measured after 16 hrs by NF-kappaB reporter gene assay. On the technique in general: A reporter such as luciferase makes a cellular process visible.

A short description of data set [3]: Cytotoxicity against HEK-Blue cells assessed as reduction in cell viability at 10 uM after overnight incubation by MTT assay. In kind it is cell-based. The conditions noted are these: human. An outline of the steps:
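MTT viability assay in HEK-Blue hTLR4 cells seeded at 4 × 10^4/well in phenol red-free DMEM and incubated overnight. Cells then treated overnight with the highest compound concentration used in the activity assays (10 μM). MTT (5 mg/mL in PBS) added for 3 h; formazan dissolved in 0.1 N HCl/2-propanol; absorbance 570 nm. Normalized to untreated (PBS) control; mean ± SEM of three independent experiments.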
On the technique in general: Formazan colour is commonly taken as a measure of viable cells.

In data set [4] the test system is THP-1. The experiment in a line: Cytotoxicity against human THP1 cells assessed as reduction in cell viability up to 10 uM after 24 hrs in presence of LPS by MTT asssay. In kind it is cell-based. The conditions noted are these: thp-1, 24 h. In a few lines:
(§1)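 THP-1 monocytes in RPMI with 10% heat-inactivated FBS, used at 0.5 × 10^6 cells/mL. Cells exposed to compounds at 0–10 μM, with or without LPS (100 ng/mL), for up to 24 h. Viability read by MTT assay.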

For data set [5], the system named is THP-1. The data set is described as follows: Cytotoxicity against human THP1 cells assessed as reduction in cell viability up to 10 uM after 24 hrs in absence of LPS by MTT asssay. In kind it is cell-based. The settings on record: thp-1, 24 h. An outline of the steps:
as §1

In data set [6] the target is Toll-like receptor 4 (Homo sapiens, UniProt O00206). The experiment in a line: Antagonist activity at human TLR4 expressed in HEK blue cells assessed as inhibition of LPS-induced NF-kappaB activation-mediated SEAP production preincubated for 30 mins followed by LPS addition measured after overnight incubation in absence of light by NF-kappaB reporter gene assay. In kind it is cell-based. An outline of the steps:
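HEK-Blue hTLR4 cells (stably expressing hTLR4, hMD-2, hCD14 and an NF-κB/AP-1-driven SEAP reporter) seeded at 4 × 10^4/well, incubated overnight at 37 °C. Compound (in water or DMSO–H2O 1:1) added 30 min before 100 ng/mL E. coli O55:B5 LPS, then overnight incubation. Supernatant SEAP read with pNPP, 2–4 h in the dark at room temperature, OD 405 nm. Normalized to LPS alone; four-parameter logistic fit for IC50; ≥3 independent experiments.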

Data set [7] addresses Toll-like receptor 4 (Mus musculus) (UniProt Q9QUK6). The data set is described as follows: Antagonist activity at TLR4 in mouse RAW blue cells assessed as inhibition of LPS-induced NF-kappaB activation-mediated SEAP production preincubated for 30 mins followed by LPS addition measured after 16 hrs by NF-kappaB reporter gene assay.

Broadly, the IC50 is the concentration that gives 50% inhibition.

Calls of active or inactive are those of the source. The rule behind the calls is not given here.

Chain of Toll-like receptor 4 (O00206 whole entry): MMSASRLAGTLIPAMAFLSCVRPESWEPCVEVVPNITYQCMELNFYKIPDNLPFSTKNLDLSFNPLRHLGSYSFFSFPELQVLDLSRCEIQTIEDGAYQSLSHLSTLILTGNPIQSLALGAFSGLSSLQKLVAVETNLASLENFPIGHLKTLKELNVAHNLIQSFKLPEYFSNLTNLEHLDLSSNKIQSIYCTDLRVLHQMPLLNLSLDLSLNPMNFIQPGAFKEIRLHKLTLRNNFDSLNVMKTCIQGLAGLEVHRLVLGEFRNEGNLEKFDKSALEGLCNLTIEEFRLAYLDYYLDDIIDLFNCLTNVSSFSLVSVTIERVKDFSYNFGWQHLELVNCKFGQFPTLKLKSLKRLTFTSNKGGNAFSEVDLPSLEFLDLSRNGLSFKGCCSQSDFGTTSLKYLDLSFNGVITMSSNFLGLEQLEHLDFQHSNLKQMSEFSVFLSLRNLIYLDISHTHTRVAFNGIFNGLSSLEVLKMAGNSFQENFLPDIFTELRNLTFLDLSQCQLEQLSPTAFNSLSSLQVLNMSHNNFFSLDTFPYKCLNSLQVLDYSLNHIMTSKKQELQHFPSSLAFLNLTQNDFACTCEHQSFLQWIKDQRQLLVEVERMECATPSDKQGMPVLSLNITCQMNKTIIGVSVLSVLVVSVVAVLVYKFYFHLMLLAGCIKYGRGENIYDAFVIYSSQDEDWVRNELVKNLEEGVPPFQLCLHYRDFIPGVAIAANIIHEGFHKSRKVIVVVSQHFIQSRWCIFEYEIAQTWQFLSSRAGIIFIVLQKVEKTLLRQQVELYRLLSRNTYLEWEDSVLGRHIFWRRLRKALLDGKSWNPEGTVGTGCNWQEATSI
Chain of Toll-like receptor 4 (Mus musculus) (Q9QUK6 whole entry, looked up): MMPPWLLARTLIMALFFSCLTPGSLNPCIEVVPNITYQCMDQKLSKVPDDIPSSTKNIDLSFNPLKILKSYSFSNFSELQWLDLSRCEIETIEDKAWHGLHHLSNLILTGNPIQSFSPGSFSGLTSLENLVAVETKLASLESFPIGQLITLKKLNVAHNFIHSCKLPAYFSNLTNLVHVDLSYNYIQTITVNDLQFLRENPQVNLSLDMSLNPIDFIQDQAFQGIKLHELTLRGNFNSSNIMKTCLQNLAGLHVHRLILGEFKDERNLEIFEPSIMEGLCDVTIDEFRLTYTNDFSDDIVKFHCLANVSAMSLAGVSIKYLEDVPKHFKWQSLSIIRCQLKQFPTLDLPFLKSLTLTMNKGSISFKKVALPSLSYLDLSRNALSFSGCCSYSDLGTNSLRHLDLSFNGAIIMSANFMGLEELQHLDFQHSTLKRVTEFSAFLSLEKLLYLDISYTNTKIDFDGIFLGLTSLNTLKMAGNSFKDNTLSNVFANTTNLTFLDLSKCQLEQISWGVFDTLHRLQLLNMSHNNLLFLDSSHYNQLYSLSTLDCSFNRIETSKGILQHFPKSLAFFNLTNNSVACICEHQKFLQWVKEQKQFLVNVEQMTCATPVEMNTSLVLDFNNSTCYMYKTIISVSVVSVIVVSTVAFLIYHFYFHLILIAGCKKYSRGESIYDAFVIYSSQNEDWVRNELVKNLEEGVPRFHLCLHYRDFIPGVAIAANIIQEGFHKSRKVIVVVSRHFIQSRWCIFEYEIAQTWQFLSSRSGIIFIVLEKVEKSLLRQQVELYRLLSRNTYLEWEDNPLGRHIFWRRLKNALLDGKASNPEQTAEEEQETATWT

On to `CCCCCCCCCCCCCCCC(=O)N[C@H]1[C@@H](OP(=O)([O-])O)O[C@H](CO)[C@@H](OP(=O)([O-])O)[C@@H]1OC(=O)CCCCCCCCCCCCCCC.[Na+].[Na+]`, for which the Activity result is given as “Not Active” in data set [1], “Non-Toxic” in data set [3], “Non-Toxic” in data set [4] and “Non-Toxic” in data set [5]. In addition, in data set [2], the inhibition entry was “inactive”.
As for `CCCCCCCCCCCC(=O)N[C@H]1[C@@H](OP(=O)([O-])O)O[C@H](CO)[C@@H](OP(=O)([O-])O)[C@@H]1OC(=O)CCCCCCCCCCC.[Na+].[Na+]`, the Activity result in data set [1] was “Not Active”; in data set [3] it was “Non-Toxic”; in data set [4], “Non-Toxic”; in data set [5], “Non-Toxic”. Besides, the IC50 came to 0.63 µM in data set [6] and 1.7 µM in data set [7]. In data set [6], the inhibition result was “Dose-dependent effect”.
As to `CCCCCCCCCC(=O)N[C@H]1[C@@H](OP(=O)([O-])O)O[C@H](CO)[C@@H](OP(=O)([O-])O)[C@@H]1OC(=O)CCCCCCCCC.[Na+].[Na+]`, the Activity entry in data set [1] is on record as “Not Active”; in data set [3], “Non-Toxic”; in data set [4], “Non-Toxic”; in data set [5], “Non-Toxic”. For the same compound, the IC50 was 5.45 µM in data set [6] and 42 µM in data set [7]. Also, the inhibition result in data set [6] is “Dose-dependent effect”.
For `CCCCCCCCCCCCCC(=O)N[C@H]1[C@@H](OP(=O)(O)O)O[C@H](CO)[C@@H](OP(=O)(O)O)[C@@H]1OC(=O)CCCCCCCCCCCCC`, the Activity result in data set [1] is listed as “Not Active”; in data set [4] it was “Non-Toxic”; in data set [5] it was “Non-Toxic”. Further, the IC50 was 2 µM in data set [6] and 7.7 µM in data set [7]. Also, the inhibition result in data set [6] is “Dose-dependent effect”.

Source of the values: ChEMBL document CHEMBL4033792, “Structure-Activity Relationship in Monosaccharide-Based Toll-Like Receptor 4 (TLR4) Antagonists” (J Med Chem, 2018).
